What is called pKi is the Ki on a negative log10 scale, so that one unit is a factor of ten. Read a high pKi as a low Ki.

pKi: −log10 of the molar value. The source made the active and inactive calls. The calls are words filed in the database; no cut-off is given here.

Among the data in ChEMBL document CHEMBL1828538, “Synthesis and pharmacological evaluation of indole-based sigma receptor ligands” (Eur J Med Chem, 2011) are inhibition and Ki values, retold here.

The nature of assay [1]: Displacement of radioligand from sodium channel site 2 assessed as 50% receptor inhibition at 10^-5 M. In outline:
(§1)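 Part of a contracted (NovaScreen) panel of 64 radioligand/enzyme assays, with the test compound run at 10⁻⁵ M and 10⁻⁷ M. Each assay was scored by whether radioligand displacement exceeded 50% at each concentration.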

Assay [2] has as its target Sodium-dependent noradrenaline transporter (Homo sapiens, UniProt P23975). Kind of assay: Displacement of [125I]RTI-55 from human NET expressed in HEK293 cells. Format: cell-based. An outline of the steps: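 Nonspecific binding was defined with 5 μM mazindol. Ki was determined under standard conditions and reported as mean ± SEM of replicate assays. A value >10000 nM means less than 30% radioligand displacement at that concentration.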
On the technique in general: In a radioligand displacement assay an active substance lowers the binding of a labelled ligand.

For assay [3], the target named is T1, Muscarinic acetylcholine receptor M2 (Homo sapiens) (UniProt P08172).
T1 sequence (whole entry): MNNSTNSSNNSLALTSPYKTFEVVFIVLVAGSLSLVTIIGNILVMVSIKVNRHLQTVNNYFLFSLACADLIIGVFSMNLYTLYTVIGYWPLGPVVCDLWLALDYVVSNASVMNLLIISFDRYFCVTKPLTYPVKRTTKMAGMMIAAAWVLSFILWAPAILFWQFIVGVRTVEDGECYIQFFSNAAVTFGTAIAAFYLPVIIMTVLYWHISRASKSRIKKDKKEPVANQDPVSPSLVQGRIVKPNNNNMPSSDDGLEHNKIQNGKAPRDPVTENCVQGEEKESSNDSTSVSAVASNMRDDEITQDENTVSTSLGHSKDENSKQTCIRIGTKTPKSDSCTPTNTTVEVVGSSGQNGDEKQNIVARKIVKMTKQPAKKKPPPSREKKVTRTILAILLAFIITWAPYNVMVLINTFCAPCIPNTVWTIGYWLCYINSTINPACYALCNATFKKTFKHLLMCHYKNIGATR
Kind of assay: Displacement of radioligand from muscarinic M2 receptor assessed as 50% receptor inhibition at 10^-7 M. An outline of the steps: as §1

Assay [4] has as its target Cannabinoid receptor 2 (Homo sapiens) (UniProt P34972). Put plainly: Displacement of radioligand from cannabinoid CB2 receptor assessed as 50% receptor inhibition at 10^-5 M. An outline of the steps: as §1
The target of assay [5] is T1, Muscarinic acetylcholine receptor M2 (Homo sapiens). Kind of assay: Displacement of radioligand from muscarinic M2 receptor assessed as 50% receptor inhibition at 10^-5 M. In outline:
as §1

A short description of assay [6]: Displacement of radioligand from sodium channel site 2 assessed as 50% receptor inhibition at 10^-7 M. An outline of the steps:
as §1

Assay [7] has as its target Histamine H1 receptor (Homo sapiens) (UniProt P35367). Kind of assay: Displacement of radioligand from histamine H1 receptor assessed as 50% receptor inhibition at 10^-7 M. In outline: as §1
Assay [8] addresses Sodium-dependent serotonin transporter (Homo sapiens, UniProt P31645). Put plainly: Displacement of [125I]RTI-55 from human SERT expressed in HEK293 cells. Type of assay: cell-based.
The target in assay [9] is D(1A) dopamine receptor (Homo sapiens, UniProt P21728). Put plainly: Displacement of [3H]SCH-23390 from human D1 receptor in cell-based assay. An outline of the steps:
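LhD1 cells were labelled with 0.18 nM [3H]SCH-23390, with 1 μM SCH-23390 for nonspecific binding. Ki was from standard assay conditions, as mean ± SEM of replicates. A value >10000 nM denotes under 30% displacement at that concentration.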

Assay [10] in a line: Displacement of radioligand from muscarinic receptor assessed as 50% receptor inhibition at 10^-7 M. In outline: as §1
Assay [11] in a line: Displacement of radioligand from dopamine D4.2 receptor assessed as 50% receptor inhibition at 10^-5 M. In outline:
as §1

Assay [12] deals with Cannabinoid receptor 2 (Homo sapiens) (UniProt P34972). Kind of assay: Displacement of radioligand from cannabinoid CB2 receptor assessed as 50% receptor inhibition at 10^-7 M. In outline: as §1
Sequence of Cannabinoid receptor 2 (Homo sapiens) (P34972 whole entry): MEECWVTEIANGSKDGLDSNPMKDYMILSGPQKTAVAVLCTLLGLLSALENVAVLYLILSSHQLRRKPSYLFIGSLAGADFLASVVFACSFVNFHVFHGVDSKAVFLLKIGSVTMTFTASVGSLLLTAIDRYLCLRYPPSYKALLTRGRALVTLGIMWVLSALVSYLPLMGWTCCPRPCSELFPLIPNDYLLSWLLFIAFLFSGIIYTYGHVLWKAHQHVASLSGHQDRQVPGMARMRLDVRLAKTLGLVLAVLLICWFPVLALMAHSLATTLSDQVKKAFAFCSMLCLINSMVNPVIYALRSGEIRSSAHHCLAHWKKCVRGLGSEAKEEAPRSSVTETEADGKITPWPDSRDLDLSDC
Assay [13] in a line: Displacement of radioligand from BZT-sensitive L-type calcium channel assessed as 50% receptor inhibition at 10^-7 M. An outline of the steps: as §1
Assay [14] addresses T2, Substance-K receptor (Homo sapiens) (UniProt P21452).
T2 sequence (whole entry): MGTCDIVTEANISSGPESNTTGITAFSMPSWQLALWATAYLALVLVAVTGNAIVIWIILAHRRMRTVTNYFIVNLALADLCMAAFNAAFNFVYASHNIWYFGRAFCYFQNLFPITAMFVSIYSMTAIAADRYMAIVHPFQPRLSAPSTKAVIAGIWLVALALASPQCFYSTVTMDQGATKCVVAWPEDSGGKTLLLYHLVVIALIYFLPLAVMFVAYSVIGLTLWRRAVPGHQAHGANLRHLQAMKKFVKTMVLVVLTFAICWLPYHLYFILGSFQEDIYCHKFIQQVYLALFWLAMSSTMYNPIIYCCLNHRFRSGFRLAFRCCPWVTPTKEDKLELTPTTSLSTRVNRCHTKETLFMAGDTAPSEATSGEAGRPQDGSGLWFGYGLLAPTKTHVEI
Put plainly: Displacement of radioligand from neurokinin NK2 receptor assessed as 50% receptor inhibition at 10^-5 M. An outline of the steps:
as §1

The nature of assay [15]: Displacement of radioligand from adrenergic beta1 receptor assessed as 50% receptor inhibition at 10^-7 M. In outline: as §1
For assay [16], the target named is Mu-type opioid receptor (Homo sapiens) (UniProt P35372). Put plainly: Displacement of radioligand from opioid mu receptor assessed as 50% receptor inhibition at 10^-5 M. In outline: as §1
Sequence of Mu-type opioid receptor (Homo sapiens) (P35372 whole entry): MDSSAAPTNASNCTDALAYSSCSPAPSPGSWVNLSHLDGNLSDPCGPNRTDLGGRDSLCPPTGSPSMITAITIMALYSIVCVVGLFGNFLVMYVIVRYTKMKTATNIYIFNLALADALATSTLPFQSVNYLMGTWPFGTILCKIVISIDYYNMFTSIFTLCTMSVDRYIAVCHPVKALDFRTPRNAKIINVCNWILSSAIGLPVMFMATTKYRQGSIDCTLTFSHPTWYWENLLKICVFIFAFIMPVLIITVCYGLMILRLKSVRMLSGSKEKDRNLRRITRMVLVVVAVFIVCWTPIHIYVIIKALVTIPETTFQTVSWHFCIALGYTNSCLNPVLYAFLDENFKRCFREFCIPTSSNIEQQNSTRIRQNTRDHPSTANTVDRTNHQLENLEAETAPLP
Assay [17] addresses T3, Glycine receptor subunit alpha-1 (Homo sapiens) (UniProt P23415).
T3 sequence (whole entry): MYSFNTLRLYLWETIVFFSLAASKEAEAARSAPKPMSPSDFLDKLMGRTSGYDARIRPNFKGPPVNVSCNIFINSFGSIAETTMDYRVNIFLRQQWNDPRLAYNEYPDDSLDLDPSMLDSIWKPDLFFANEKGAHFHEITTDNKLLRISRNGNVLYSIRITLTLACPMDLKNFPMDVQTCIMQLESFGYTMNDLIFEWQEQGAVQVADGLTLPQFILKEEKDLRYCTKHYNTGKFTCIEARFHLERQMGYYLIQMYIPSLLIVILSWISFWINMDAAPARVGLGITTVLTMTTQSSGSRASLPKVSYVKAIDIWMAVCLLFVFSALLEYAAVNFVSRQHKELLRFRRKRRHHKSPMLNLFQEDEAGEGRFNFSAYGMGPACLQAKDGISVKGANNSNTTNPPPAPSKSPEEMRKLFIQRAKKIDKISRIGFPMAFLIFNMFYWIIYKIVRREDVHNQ
Kind of assay: Displacement of radioligand from strychnine sensitive glycine receptor assessed as 50% receptor inhibition at 10^-5 M. In outline:
as §1

Sequence of Sodium-dependent serotonin transporter (P31645 whole entry): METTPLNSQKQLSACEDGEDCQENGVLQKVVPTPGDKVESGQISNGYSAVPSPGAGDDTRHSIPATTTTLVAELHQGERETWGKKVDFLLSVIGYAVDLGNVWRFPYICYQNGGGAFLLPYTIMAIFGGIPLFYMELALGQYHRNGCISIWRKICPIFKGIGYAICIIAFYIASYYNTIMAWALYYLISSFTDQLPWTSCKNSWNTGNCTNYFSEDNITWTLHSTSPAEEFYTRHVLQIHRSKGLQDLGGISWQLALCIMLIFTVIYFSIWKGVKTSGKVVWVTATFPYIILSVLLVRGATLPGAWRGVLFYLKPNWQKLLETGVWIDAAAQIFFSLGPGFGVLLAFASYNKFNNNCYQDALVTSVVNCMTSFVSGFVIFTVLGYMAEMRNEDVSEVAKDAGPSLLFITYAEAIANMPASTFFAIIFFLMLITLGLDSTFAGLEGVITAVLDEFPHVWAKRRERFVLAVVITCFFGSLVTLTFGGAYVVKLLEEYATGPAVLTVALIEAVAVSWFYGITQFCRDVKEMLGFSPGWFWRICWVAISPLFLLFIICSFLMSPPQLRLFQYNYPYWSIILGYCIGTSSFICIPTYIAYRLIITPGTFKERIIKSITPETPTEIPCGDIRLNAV
Sequence of Sodium-dependent noradrenaline transporter (P23975 whole entry): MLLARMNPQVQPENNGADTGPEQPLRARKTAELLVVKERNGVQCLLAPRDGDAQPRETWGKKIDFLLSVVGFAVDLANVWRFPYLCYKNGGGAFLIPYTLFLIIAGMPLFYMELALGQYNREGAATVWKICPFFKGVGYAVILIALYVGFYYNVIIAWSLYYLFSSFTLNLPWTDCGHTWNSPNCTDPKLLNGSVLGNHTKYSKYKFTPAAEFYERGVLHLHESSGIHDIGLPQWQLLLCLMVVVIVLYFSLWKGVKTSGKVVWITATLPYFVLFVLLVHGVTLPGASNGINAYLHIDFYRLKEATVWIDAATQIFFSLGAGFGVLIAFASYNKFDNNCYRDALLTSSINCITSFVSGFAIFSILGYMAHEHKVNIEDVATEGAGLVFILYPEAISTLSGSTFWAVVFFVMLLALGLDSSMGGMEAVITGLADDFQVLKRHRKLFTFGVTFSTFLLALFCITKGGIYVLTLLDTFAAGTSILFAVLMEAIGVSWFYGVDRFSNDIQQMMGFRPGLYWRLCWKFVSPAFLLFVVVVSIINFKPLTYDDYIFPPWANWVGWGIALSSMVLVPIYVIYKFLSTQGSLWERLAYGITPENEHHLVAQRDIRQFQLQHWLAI
Sequence of D(1A) dopamine receptor (P21728 whole entry): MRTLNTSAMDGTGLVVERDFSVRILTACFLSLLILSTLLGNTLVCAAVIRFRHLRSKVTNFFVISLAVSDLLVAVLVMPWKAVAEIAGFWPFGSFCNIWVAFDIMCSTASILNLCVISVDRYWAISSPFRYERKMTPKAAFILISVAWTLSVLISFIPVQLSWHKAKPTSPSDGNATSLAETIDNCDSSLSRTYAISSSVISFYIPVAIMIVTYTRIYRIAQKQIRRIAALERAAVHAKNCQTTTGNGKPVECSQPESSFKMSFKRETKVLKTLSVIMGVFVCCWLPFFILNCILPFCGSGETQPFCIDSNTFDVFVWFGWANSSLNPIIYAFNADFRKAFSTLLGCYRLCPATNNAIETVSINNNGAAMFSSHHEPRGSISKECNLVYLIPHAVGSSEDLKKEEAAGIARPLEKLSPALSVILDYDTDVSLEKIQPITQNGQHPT
Sequence of Histamine H1 receptor (Homo sapiens) (P35367 whole entry): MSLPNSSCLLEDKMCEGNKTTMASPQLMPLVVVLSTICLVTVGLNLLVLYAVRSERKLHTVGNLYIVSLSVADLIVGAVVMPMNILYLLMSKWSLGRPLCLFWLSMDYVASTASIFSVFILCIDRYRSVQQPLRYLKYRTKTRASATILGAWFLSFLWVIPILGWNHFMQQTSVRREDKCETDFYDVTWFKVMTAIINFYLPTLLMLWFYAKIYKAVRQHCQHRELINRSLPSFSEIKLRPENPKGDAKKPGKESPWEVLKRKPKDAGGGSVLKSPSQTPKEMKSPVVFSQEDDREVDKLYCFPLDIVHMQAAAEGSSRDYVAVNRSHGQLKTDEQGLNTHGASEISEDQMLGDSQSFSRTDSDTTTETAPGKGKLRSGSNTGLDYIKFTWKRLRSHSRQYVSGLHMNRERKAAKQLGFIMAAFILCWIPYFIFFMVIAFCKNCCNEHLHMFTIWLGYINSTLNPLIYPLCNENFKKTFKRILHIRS

Regarding `COc1cc2c(cc1OC)CN(CCCCn1cc(-c3ccc(F)cc3)c3ccccc31)CC2`, the inhibition result in assay [1], in assay [4], in [5], in assay [11], in assay [14] and in assay [16] was “Active” throughout. The inhibition entry in [17] was “Active”. Besides, the pKi in assay [2] is 5.87; in assay [8], 6.53; in assay [9] it was < 5.00. Also, the inhibition entry in [3], in assay [6], in assay [7], in [10], in assay [12] and in assay [13] was “inactive” throughout. The inhibition entry in assay [15] was “inactive”.
